# Assay results reported in ChEMBL document CHEMBL2146434, “Synthesis and biological evaluation of new amino acid and dipeptide derivatives of neocryptolepine as anticancer agents” (J Med Chem, 2012).
# Assays:
# Mus musculus [1] = assay: Toxicity in C57BL/6 mouse xenografted with mouse LLC cells assessed as body weight loss at 30 mg/kg/day, sc administered on day 9 to day 12 of tumor implantation; type: organism-based; set-up: route subcutaneous; conditions: in vivo
# Outline: (§1)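 Mouse Lewis lung carcinoma (LLC) cells inoculated sc into mice. Daily dosing from day 9: 15 mg kg⁻¹ day⁻¹ through day 13 or 30 mg kg⁻¹ day⁻¹ through day 12; 25 or 50 mg kg⁻¹ day⁻¹ through day 13. Route is given as ip in tables and text but sc in figure legends. Body weight monitored for loss alongside tumor growth. Single 100 mg/kg cyclophosphamide dose as cytostatic control.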
# Mus musculus [2] = assay: Toxicity in C57BL/6 mouse xenografted with mouse LLC cells assessed as body weight loss at 15 mg/kg/day, sc administered on day 9 to day 13 of tumor implantation; type: organism-based; set-up: route subcutaneous; conditions: in vivo
# Outline: (§2)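 Body weight was tracked in C57BL/6 mice bearing subcutaneously inoculated LLC during therapy given daily from day 9 to day 13. A single 100 mg/kg dose of cyclophosphamide served as the cytostatic control group.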
# Mus musculus [3] = assay: Toxicity in C57BL/6 mouse xenografted with mouse LLC cells assessed as body weight loss at 30 mg/kg/day, ip administered on day 9 to day 12 of tumor implantation; type: organism-based; set-up: route intraperitoneal; conditions: in vivo; outline: as §1
# KB = assay: Cytotoxicity against human KB cells after 72 hrs by SRB assay; type: functional, cell-based
# A549 = assay: Cytotoxicity against human A549 cells after 72 hrs by SRB assay; type: functional, cell-based; conditions: A549, 72 h
# Outline: (§3)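 IC50 is the compound concentration giving 50% inhibition of cell proliferation. It was determined on normal mouse BALB/3T3 fibroblasts and on human A549, MCF-7 and LoVo cancer lines, with doxorubicin hydrochloride and DiMIQ as reference compounds.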
# MCF7 = assay: Cytotoxicity against human MCF7 cells after 72 hrs by SRB assay; type: functional, cell-based; conditions: MCF7, 72 h; outline: as §3
# LoVo = assay: Cytotoxicity against human LoVo cells after 72 hrs by SRB assay; type: functional, cell-based; outline: as §3
# [4] = test system: Lewis lung carcinoma cell line; assay: Antineoplastic activity against mouse LLC cells xenografted in C57BL/6 mouse assessed as tumor growth inhibition at 25 mg/kg/day, ip administered on day 9 to day 13 of tumor implantation measured on day 11; type: functional; conditions: route intraperitoneal, read-out: TGI
# Outline: (§4)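 Mice bore Lewis lung carcinoma (LLC) inoculated subcutaneously and received test agents intraperitoneally at 15–50 mg kg⁻¹ day⁻¹ from day 9 or day 10. A single 100 mg/kg cyclophosphamide dose was the cytostatic control. Tumor growth was followed as the group median, and TGI% was calculated from medians versus untreated controls. Significance was tested by nonparametric Kruskal–Wallis multiple comparison, p < 0.05.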
# [5] = test system: Lewis lung carcinoma cell line; assay: Antineoplastic activity against mouse LLC cells xenografted in C57BL/6 mouse assessed as tumor growth inhibition at 25 mg/kg/day, ip administered on day 9 to day 13 of tumor implantation measured on day 14; type: functional; conditions: route intraperitoneal, read-out: TGI; outline: as §4
# [6] = test system: Lewis lung carcinoma cell line; assay: Antineoplastic activity against mouse LLC cells xenografted in C57BL/6 mouse assessed as tumor growth inhibition at 25 mg/kg/day, ip administered on day 9 to day 13 of tumor implantation measured on day 16; type: functional; conditions: route intraperitoneal, read-out: TGI; outline: as §4
# [7] = test system: Lewis lung carcinoma cell line; assay: Antineoplastic activity against mouse LLC cells xenografted in C57BL/6 mouse assessed as tumor growth inhibition at 25 mg/kg/day, ip administered on day 9 to day 13 of tumor implantation measured on day 18; type: functional; conditions: route intraperitoneal, read-out: TGI; outline: as §4
# [8] = test system: Lewis lung carcinoma cell line; assay: Antineoplastic activity against mouse LLC cells xenografted in C57BL/6 mouse assessed as tumor growth inhibition at 25 mg/kg/day, ip administered on day 9 to day 13 of tumor implantation measured on day 21; type: functional; conditions: route intraperitoneal, read-out: TGI; outline: as §4
# [9] = test system: Lewis lung carcinoma cell line; assay: Antineoplastic activity against mouse LLC cells xenografted in C57BL/6 mouse assessed as tumor growth inhibition at 25 mg/kg/day, ip administered on day 9 to day 13 of tumor implantation measured on day 23; type: functional; conditions: route intraperitoneal, read-out: TGI; outline: as §4
# [10] = test system: Lewis lung carcinoma cell line; assay: Antineoplastic activity against mouse LLC cells xenografted in C57BL/6 mouse assessed as tumor growth inhibition at 50 mg/kg/day, ip administered on day 9 to day 13 of tumor implantation measured on day 11; type: functional; conditions: route intraperitoneal, read-out: TGI; outline: as §4
# [11] = test system: Lewis lung carcinoma cell line; assay: Antineoplastic activity against mouse LLC cells xenografted in C57BL/6 mouse assessed as tumor growth inhibition at 50 mg/kg/day, ip administered on day 9 to day 13 of tumor implantation measured on day 14; type: functional; conditions: route intraperitoneal, read-out: TGI; outline: as §4
# [12] = test system: Lewis lung carcinoma cell line; assay: Antineoplastic activity against mouse LLC cells xenografted in C57BL/6 mouse assessed as tumor growth inhibition at 50 mg/kg/day, ip administered on day 9 to day 13 of tumor implantation measured on day 16; type: functional; conditions: route intraperitoneal, read-out: TGI; outline: as §4
# [13] = test system: Lewis lung carcinoma cell line; assay: Antineoplastic activity against mouse LLC cells xenografted in C57BL/6 mouse assessed as tumor growth inhibition at 50 mg/kg/day, ip administered on day 9 to day 13 of tumor implantation measured on day 18; type: functional; conditions: route intraperitoneal, read-out: TGI; outline: as §4
# [14] = test system: Lewis lung carcinoma cell line; assay: Antineoplastic activity against mouse LLC cells xenografted in C57BL/6 mouse assessed as tumor growth inhibition at 50 mg/kg/day, ip administered on day 9 to day 13 of tumor implantation measured on day 21; type: functional; conditions: route intraperitoneal, read-out: TGI; outline: as §4
# [15] = test system: Lewis lung carcinoma cell line; assay: Antineoplastic activity against mouse LLC cells xenografted in C57BL/6 mouse assessed as tumor growth inhibition at 50 mg/kg/day, ip administered on day 9 to day 13 of tumor implantation measured on day 23; type: functional; conditions: route intraperitoneal, read-out: TGI; outline: as §4
# Mus musculus [16] = assay: Toxicity in C57BL/6 mouse xenografted with mouse LLC cells assessed as body weight loss at 15 mg/kg/day, ip administered on day 9 to day 13 of tumor implantation; type: organism-based; set-up: route intraperitoneal; conditions: in vivo; outline: as §2
# Mus musculus [17] = assay: Toxicity in C57BL/6 mouse xenografted with mouse LLC cells assessed as body weight loss at 25 mg/kg/day, sc administered on day 9 to day 13 of tumor implantation; type: organism-based; set-up: route subcutaneous; conditions: in vivo; outline: as §2
# Mus musculus [18] = assay: Toxicity in C57BL/6 mouse xenografted with mouse LLC cells assessed as body weight loss at 50 mg/kg/day, sc administered on day 9 to day 13 of tumor implantation; type: organism-based; set-up: route subcutaneous; conditions: in vivo; outline: as §1
# [19] = Dissociation constant, pKa of the compound in PBS buffer at 5 uM at pH 2 to 10 by UV-spectrophotometric analysis; type: physicochemical
# Outline: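 UV spectrophotometric titration at a final compound concentration of 5 μM. At this concentration the absorbance–concentration relationship stayed linear. pKa was read from spectral changes across pH.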
# [20] = Octanol-water partition coefficient, log P of the compound in citric buffer at pH 2.5 by spectrophotometric analysis; type: physicochemical
# Outline: (§5)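 Octanol–water partitioning, with log P defined as log(C_octanol/C_water). Compound in the aqueous phase was measured spectrophotometrically, and octanol content was obtained by subtracting the supernatant concentration from the total. Values are the mean of two independent experiments, each run in triplicate.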
# [21] = Octanol-water partition coefficient, log P of the compound in PBS buffer at pH 7.4 by spectrophotometric analysis; type: physicochemical; outline: as §5
# [22] = Toxicity in human erythrocytes assessed as hemolysis at 0.3 mM after 30 mins by spectrophotometric analysis; type: cell-based, Erythrocyte; conditions: read-out: Activity
# Outline: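 Human erythrocyte suspension under isotonic conditions (pH 7.4, hematocrit 50%). Compound added across a concentration series and incubated 30 min at 37 °C before hemolysis was scored. Mean ± SD of three individual determinations. Statistics by Mann–Whitney U test, p < 0.05.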
# [23] = Solubility of the compound in water; type: physicochemical; conditions: buffer
# Mus musculus [24] = assay: Toxicity in C57BL/6 mouse xenografted with mouse LLC cells at 25 to 50 mg/kg/day, ip administered on day 9 to day 13 of tumor implantation; type: organism-based; set-up: route intraperitoneal; conditions: in vivo; outline: as §1
# [25] = test system: Lewis lung carcinoma cell line; assay: Antineoplastic activity against mouse LLC cells xenografted in C57BL/6 mouse assessed as tumor growth inhibition at 100 mg/kg/day measured on day 17; conditions: 408 h, read-out: TGI
# [26] = test system: Lewis lung carcinoma cell line; assay: Antineoplastic activity against mouse LLC cells xenografted in C57BL/6 mouse assessed as tumor growth inhibition at 100 mg/kg/day measured on day 11; conditions: 264 h, read-out: TGI
# [27] = test system: Lewis lung carcinoma cell line; assay: Antineoplastic activity against mouse LLC cells xenografted in C57BL/6 mouse assessed as tumor growth inhibition at 100 mg/kg/day measured on day 14; conditions: 336 h, read-out: TGI
# [28] = test system: Lewis lung carcinoma cell line; assay: Antineoplastic activity against mouse LLC cells xenografted in C57BL/6 mouse assessed as tumor growth inhibition at 100 mg/kg/day measured on day 16; conditions: 384 h, read-out: TGI
# [29] = test system: Lewis lung carcinoma cell line; assay: Antineoplastic activity against mouse LLC cells xenografted in C57BL/6 mouse assessed as tumor growth inhibition at 100 mg/kg/day measured on day 18; conditions: 432 h, read-out: TGI
# [30] = test system: Lewis lung carcinoma cell line; assay: Antineoplastic activity against mouse LLC cells xenografted in C57BL/6 mouse assessed as tumor growth inhibition at 100 mg/kg/day measured on day 21; conditions: 504 h, read-out: TGI
# [31] = test system: Lewis lung carcinoma cell line; assay: Antineoplastic activity against mouse LLC cells xenografted in C57BL/6 mouse assessed as tumor growth inhibition at 100 mg/kg/day measured on day 23; conditions: 552 h, read-out: TGI
# [32] = test system: Lewis lung carcinoma cell line; assay: Antineoplastic activity against mouse LLC cells xenografted in C57BL/6 mouse assessed as tumor growth inhibition at 100 mg/kg/day measured on day 12; conditions: 288 h, read-out: TGI
# [33] = test system: Lewis lung carcinoma cell line; assay: Antineoplastic activity against mouse LLC cells xenografted in C57BL/6 mouse assessed as tumor growth inhibition at 100 mg/kg/day measured on day 19; conditions: 456 h, read-out: TGI
# [34] = test system: Lewis lung carcinoma cell line; assay: Antineoplastic activity against mouse LLC cells xenografted in C57BL/6 mouse assessed as tumor growth inhibition at 100 mg/kg/day measured on day 24; conditions: 576 h, read-out: TGI
smiles,measurement,setting,value
Cc1c2c3cc(NC(=O)CNC(=O)CN)ccc3nc-2n(C)c2ccccc12.Cl.Cl,Activity,Mus musculus [1],<= 15%
same,Activity,Mus musculus [2],<= 15%
same,Activity,Mus musculus [3],<= 15%
same,IC50,KB,4.65 µM
same,IC50,A549,0.9 µM
same,IC50,MCF7,2.7 µM
same,IC50,LoVo,0.73 µM
same,inhibition in vivo at 25 mg/kg/day,[4],37.4%
same,inhibition in vivo at 25 mg/kg/day,[5],31.8%
same,inhibition in vivo at 25 mg/kg/day,[6],27.2%
same,inhibition in vivo at 25 mg/kg/day,[7],22.4%
same,inhibition in vivo at 25 mg/kg/day,[8],28%
same,inhibition in vivo at 25 mg/kg/day,[9],35.8%
same,inhibition in vivo at 50 mg/kg/day,[10],46.9%
same,inhibition in vivo at 50 mg/kg/day,[11],62.6%
same,inhibition in vivo at 50 mg/kg/day,[12],52.2%
same,inhibition in vivo at 50 mg/kg/day,[13],38.3%
same,inhibition in vivo at 50 mg/kg/day,[14],29.3%
same,inhibition in vivo at 50 mg/kg/day,[15],42.9%
same,Activity,Mus musculus [16],<= 15%
same,Activity,Mus musculus [17],<= 15%
same,Activity,Mus musculus [18],<= 15%
same,pKa at 5 µM,[19],7.5
same,logP,[20],-1.9
same,logD,[21],-0.2
same,"hemolysis at 0.5 h, 300 µM",[22],9.97%
same,solubility,[23],soluble
same,Activity,Mus musculus [24],Non-toxic
O=P1(N(CCCl)CCCl)NCCCO1 (stereo not drawn) [CYCLOPHOSPHAMIDE ANHYDROUS],inhibition in vivo at 100 mg/kg/day,[25],37%
same,inhibition in vivo at 100 mg/kg/day,[26],49.8%
same,inhibition in vivo at 100 mg/kg/day,[27],36.8%
same,inhibition in vivo at 100 mg/kg/day,[28],31.9%
same,inhibition in vivo at 100 mg/kg/day,[29],12.5%
same,inhibition in vivo at 100 mg/kg/day,[30],21.3%
same,inhibition in vivo at 100 mg/kg/day,[31],30.4%
same,inhibition in vivo at 100 mg/kg/day,[32],24.1%
same,inhibition in vivo at 100 mg/kg/day,[33],40%
same,inhibition in vivo at 100 mg/kg/day,[34],0%
